In brackets after ≈: the same amount, converted by molar mass.
Assays:
Escherichia coli = assay: Antibacterial activity against Escherichia coli ATCC 8739 after 20 hrs by microbroth dilution method; format: functional; conditions: ATCC 8739, 20 h
Procedure, shortened: (§1)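 MIC by broth microdilution in Mueller–Hinton broth. Strains were pre-grown 24h at 37 °C with shaking at 180 rpm. Inoculum was 5x10^5 CFU/ml, exposed 20 h at 37 °C to compound (0.001 – 5 mg/ml, DMSO solvent). MIC was the lowest concentration inhibiting observable growth. Tetracycline served as reference. Triplicate.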

Proteus vulgaris = assay: Antibacterial activity against Proteus vulgaris PCM 2668 after 20 hrs by microbroth dilution method; format: functional; conditions: PCM 2668, 20 h; procedure, shortened: as §1
Enterobacter cloacae = assay: Antibacterial activity against Enterobacter cloacae PCM 2569 after 20 hrs by microbroth dilution method; format: functional; conditions: PCM 2569, 20 h; procedure, shortened: as §1
Pseudomonas aeruginosa = assay: Antibacterial activity against Pseudomonas aeruginosa PCM 2562 after 20 hrs by microbroth dilution method; format: functional; conditions: PCM 2562, 20 h; procedure, shortened: as §1
Klebsiella pneumoniae = assay: Antibacterial activity against Klebsiella pneumoniae PCM1 after 20 hrs by microbroth dilution method; format: functional; conditions: PCM1, 20 h; procedure, shortened: as §1
Enterococcus faecalis = assay: Antibacterial activity against Enterococcus faecalis PCM 2673 after 20 hrs by microbroth dilution method; format: functional; conditions: PCM 2673, 20 h; procedure, shortened: as §1
Salmonella bongori = assay: Antibacterial activity against Salmonella bongori PCM 2552 after 20 hrs by microbroth dilution method; format: functional; conditions: PCM 2552, 20 h; procedure, shortened: as §1
Staphylococcus aureus [1] = assay: Antibacterial activity against Staphylococcus aureus ATCC 6538 after 20 hrs by microbroth dilution method; format: functional; conditions: ATCC 6538, 20 h; procedure, shortened: as §1
Staphylococcus aureus [2] = assay: Antibacterial activity against Staphylococcus aureus MN8 assessed as reduction in CFU/ml by <3 logs after 24 hrs; format: functional; conditions: MN8, 24 h
Staphylococcus aureus [3] = assay: Antibacterial activity against Staphylococcus aureus MW2 assessed as reduction in CFU/ml by <3 logs after 24 hrs; format: functional; conditions: MW2, 24 h
[4] = Hemolytic activity in human blood cells at 5 ug/mL after 48 hrs by photometric method; format: ADME, cell-based, Erythrocyte; conditions: read-out: Activity
Staphylococcus aureus [5] = assay: Antibacterial activity against Staphylococcus aureus CDC587 assessed as reduction in CFU/ml by <3 logs after 24 hrs; format: functional; conditions: CDC587, 24 h
Staphylococcus aureus [6] = assay: Antibacterial activity against Staphylococcus aureus MNPE assessed as reduction in CFU/ml by <3 logs after 24 hrs; format: functional
Staphylococcus aureus [7] = assay: Antibacterial activity against Staphylococcus aureus LAC assessed as reduction in CFU/ml by <3 logs after 24 hrs; format: functional
[8] = Hemolytic activity in human erythrocytes at 60 ug/mL incubated for 1 hr; format: ADME, cell-based, Erythrocyte; conditions: read-out: Activity
Procedure, shortened: (§2)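 Human blood was collected into citrate dextrose anticoagulant. Erythrocytes were spun at 500×g for 10 min at 4 °C, then washed in PBS (10 mM phosphate, pH 7.5; 150 mM NaCl) until the supernatant was clear, and resuspended at 2%. 450 µl of suspension was mixed with compound in 50 µl DMSO (1 - 250 µg/ml), incubated 1h at 37 °C, spun at 5000×g for 10 min, and supernatant A415 was read. Controls: tetracycline and chloramphenicol negative, Triton X-100 (1%) positive.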

[9] = Hemolytic activity in human erythrocytes at 1 to 250 ug/mL incubated for 1 hr; format: ADME, cell-based, Erythrocyte; conditions: read-out: Activity; procedure, shortened: as §2

Row | MIC (Escherichia coli) [µg/mL] | MIC (Proteus vulgaris) [µg/mL] | MIC (Enterobacter cloacae) [µg/mL] | MIC (Pseudomonas aeruginosa) [µg/mL] | MIC (Klebsiella pneumoniae) [µg/mL] | MIC (Enterococcus faecalis) [µg/mL] | MIC (Salmonella bongori) [µg/mL] | MIC (Staphylococcus aureus [1]) [µg/mL] | MIC (Staphylococcus aureus [2]) [µg/mL] | MIC (Staphylococcus aureus [3]) [µg/mL] | MIC (Staphylococcus aureus [5]) [µg/mL] | MIC (Staphylococcus aureus [6]) [µg/mL] | MIC (Staphylococcus aureus [7]) [µg/mL] | Structure (SMILES) | hemolysis at 48 h, 5 ug/mL [4] [%] | hemolysis at 1 h, 60 ug/mL [8] [%] | hemolysis at 1 h [9] [%]
1 |  |  |  |  |  |  |  |  | 3 (≈ 17.4 µM) | 3 (≈ 17.4 µM) | 3 (≈ 17.4 µM) | 3 (≈ 17.4 µM) | 3 (≈ 17.4 µM) | CC1=CC(=O)c2ccccc2C1=O [MENADIONE] | 3.5 |  | 
2 | 250 (≈ 964 µM) | 500 (≈ 1930 µM) | 500 (≈ 1930 µM) | 500 (≈ 1930 µM) | 500 (≈ 1930 µM) | 250 (≈ 964 µM) | 500 (≈ 1930 µM) | 62.5 (≈ 241 µM) |  |  |  |  |  | COC(=O)[C@H](C)NC1=CC(=O)c2ccccc2C1=O |  |  | 
3 | 250 (≈ 858 µM) |  | 250 (≈ 858 µM) | 250 (≈ 858 µM) | 250 (≈ 858 µM) |  | 250 (≈ 858 µM) | 7.8 (≈ 26.8 µM) |  |  |  |  |  | Cc1cc(N(C)C)ccc1C1=CC(=O)c2ccccc2C1=O |  | 2 | ≤ 2
4 | 250 (≈ 849 µM) |  | 250 (≈ 849 µM) | 250 (≈ 849 µM) | 250 (≈ 849 µM) |  | 250 (≈ 849 µM) | 15.6 (≈ 53 µM) |  |  |  |  |  | COc1ccc(C2=CC(=O)c3ccccc3C2=O)c(OC)c1 |  |  | ≤ 2
5 | 500 (≈ 1810 µM) | 500 (≈ 1810 µM) | 500 (≈ 1810 µM) | 500 (≈ 1810 µM) | 500 (≈ 1810 µM) |  | 500 (≈ 1810 µM) | 15.6 (≈ 56.5 µM) |  |  |  |  |  | Cc1cc(C)c(C2=CC(=O)c3ccccc3C2=O)c(C)c1 |  |  | 
6 | 250 (≈ 922 µM) | 500 (≈ 1840 µM) | 250 (≈ 922 µM) | 250 (≈ 922 µM) | 250 (≈ 922 µM) | 250 (≈ 922 µM) | 250 (≈ 922 µM) | 31.2 (≈ 115 µM) |  |  |  |  |  | O=C1C=C(N2CCC[C@H]2C(=O)O)C(=O)c2ccccc21 |  |  | 
7 | 250 (≈ 778 µM) |  | 250 (≈ 778 µM) | 250 (≈ 778 µM) | 250 (≈ 778 µM) |  | 250 (≈ 778 µM) | 15.6 (≈ 48.5 µM) |  |  |  |  |  | COc1cc(NC(C)=O)ccc1C1=CC(=O)c2ccccc2C1=O |  |  | ≤ 2
8 | 250 (≈ 771 µM) |  | 250 (≈ 771 µM) | 250 (≈ 771 µM) | 250 (≈ 771 µM) |  | 250 (≈ 771 µM) | 250 (≈ 771 µM) |  |  |  |  |  | COc1cc(OC)c(C2=CC(=O)c3ccccc3C2=O)c(OC)c1 |  |  | 
9 | 250 (≈ 582 µM) |  | 250 (≈ 582 µM) | 250 (≈ 582 µM) | 250 (≈ 582 µM) | 250 (≈ 582 µM) | 250 (≈ 582 µM) | 250 (≈ 582 µM) |  |  |  |  |  | O=C1C=C(c2ccc(N(Cc3ccccc3)Cc3ccccc3)cc2)C(=O)c2ccccc21 |  |  | 
10 | 500 (≈ 1450 µM) |  | 500 (≈ 1450 µM) | 500 (≈ 1450 µM) | 500 (≈ 1450 µM) |  | 500 (≈ 1450 µM) | 500 (≈ 1450 µM) |  |  |  |  |  | COc1cc2ccc(C3=CC(=O)c4ccccc4C3=O)cc2cc1OC |  |  | 
11 | 250 (≈ 813 µM) |  | 250 (≈ 813 µM) | 250 (≈ 813 µM) | 250 (≈ 813 µM) |  | 250 (≈ 813 µM) | 7.8 (≈ 25.4 µM) |  |  |  |  |  | COc1cc(N(C)C)ccc1C1=CC(=O)c2ccccc2C1=O |  |  | 
12 | 500 (≈ 1910 µM) | 500 (≈ 1910 µM) | 500 (≈ 1910 µM) | 500 (≈ 1910 µM) | 500 (≈ 1910 µM) |  | 500 (≈ 1910 µM) | 500 (≈ 1910 µM) |  |  |  |  |  | Cc1ccc(C2=CC(=O)c3ccccc3C2=O)cc1C |  |  | 
13 | 500 (≈ 1830 µM) | 500 (≈ 1830 µM) | 500 (≈ 1830 µM) | 500 (≈ 1830 µM) | 500 (≈ 1830 µM) | 500 (≈ 1830 µM) | 500 (≈ 1830 µM) | 500 (≈ 1830 µM) |  |  |  |  |  | CC(C)[C@H](NC1=CC(=O)c2ccccc2C1=O)C(=O)O |  |  | 
14 | 250 (≈ 806 µM) | 500 (≈ 1610 µM) | 500 (≈ 1610 µM) | 500 (≈ 1610 µM) | 500 (≈ 1610 µM) |  | 500 (≈ 1610 µM) | 62.5 (≈ 201 µM) |  |  |  |  |  | O=C1C(c2ccccc2)=C(c2ccccc2)C(=O)c2ccccc21 |  |  | 
15 | 500 (≈ 1390 µM) | 500 (≈ 1390 µM) | 500 (≈ 1390 µM) | 500 (≈ 1390 µM) | 500 (≈ 1390 µM) | 500 (≈ 1390 µM) | 500 (≈ 1390 µM) | 62.5 (≈ 173 µM) |  |  |  |  |  | O=C1C=C(N[C@@H](Cc2c[nH]c3ccccc23)C(=O)O)C(=O)c2ccccc21 |  |  | 
16 | 125 (≈ 451 µM) | 250 (≈ 901 µM) | 250 (≈ 901 µM) | 250 (≈ 901 µM) | 62.5 (≈ 225 µM) |  | 125 (≈ 451 µM) | 125 (≈ 451 µM) |  |  |  |  |  | CN(C)c1ccc(C2=CC(=O)c3ccccc3C2=O)cc1 |  |  | 
17 |  |  |  | 250 (≈ 1070 µM) |  |  | 250 (≈ 1070 µM) |  |  |  |  |  |  | O=C1C=C(c2ccccc2)C(=O)c2ccccc21 |  |  | 
18 | 250 (≈ 1000 µM) |  | 250 (≈ 1000 µM) | 250 (≈ 1000 µM) | 250 (≈ 1000 µM) |  | 250 (≈ 1000 µM) | 62.5 (≈ 251 µM) |  |  |  |  |  | O=C1C=C(Nc2ccccc2)C(=O)c2ccccc21 |  |  | 
19 | 500 (≈ 1630 µM) |  | 500 (≈ 1630 µM) | 500 (≈ 1630 µM) | 500 (≈ 1630 µM) | 500 (≈ 1630 µM) | 500 (≈ 1630 µM) | 250 (≈ 814 µM) |  |  |  |  |  | O=C1C=C(N[C@@H](C(=O)O)c2ccccc2)C(=O)c2ccccc21 |  |  | 

Row | Structure (SMILES) | MIC (Escherichia coli) [µg/mL] | MIC (Proteus vulgaris) [µg/mL] | MIC (Enterobacter cloacae) [µg/mL] | MIC (Pseudomonas aeruginosa) [µg/mL] | MIC (Klebsiella pneumoniae) [µg/mL] | MIC (Enterococcus faecalis) [µg/mL] | MIC (Salmonella bongori) [µg/mL] | MIC (Staphylococcus aureus [1]) [µg/mL] | MIC (Staphylococcus aureus [2]) [µg/mL] | MIC (Staphylococcus aureus [3]) [µg/mL] | MIC (Staphylococcus aureus [5]) [µg/mL] | MIC (Staphylococcus aureus [6]) [µg/mL] | MIC (Staphylococcus aureus [7]) [µg/mL] | hemolysis at 48 h, 5 ug/mL [4] [%] | hemolysis at 1 h, 60 ug/mL [8] [%] | hemolysis at 1 h [9] [%]
20 | CN(C)[C@@H]1C(O)=C(C(N)=O)C(=O)[C@@]2(O)C(O)=C3C(=O)c4c(O)cccc4[C@@](C)(O)[C@H]3C[C@@H]12 [TETRACYCLINE] | 0.5 (≈ 1.13 µM) | 7.8 (≈ 17.6 µM) | 7.8 (≈ 17.6 µM) | 15.6 (≈ 35.1 µM) | 15.6 (≈ 35.1 µM) | 31.2 (≈ 70.2 µM) | 3.9 (≈ 8.78 µM) | 7.8 (≈ 17.6 µM) |  |  |  |  |  |  |  | 
21 | O=C1C=CC(=O)c2ccccc21 [NAPHTHOQUINONE] | 125 (≈ 790 µM) |  | 250 (≈ 1580 µM) | 125 (≈ 790 µM) | 250 (≈ 1580 µM) | 125 (≈ 790 µM) | 125 (≈ 790 µM) | 31.2 (≈ 197 µM) |  |  |  |  |  |  |  | 
